Our source for the Activity and MIC values is ChEMBL document CHEMBL1649344, “Abyssomicin I, a modified polycyclic polyketide from Streptomyces sp. CHI39” (2010).

One test has as its system Escherichia coli. Put plainly: Antimicrobial activity against Escherichia coli NIH-JC2 at 100 uM after 20 hrs. In kind it is functional, organism-based. In outline: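 E. coli is grown in Mueller Hinton broth for 20 h at 30 °C with shaking, spun down, and brought to 1 × 10^5 cells/mL in saline. This suspension is mixed in wells with medium and DMSO sample solution. The plate is incubated 20 h at 37 °C and growth is read at 650 nm.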

Test [1] has as its system Bacillus subtilis. Put plainly: Antimicrobial activity against Bacillus subtilis PCI219 at 100 uM after 20 hrs. The class given is functional, organism-based. In outline:
(§1)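 Broth microdilution in Mueller Hinton broth. Test bacteria are pre-grown 20 h at 30 °C on a reciprocal shaker, pelleted, and resuspended in saline at 1 × 10^5 cells/mL. Each well holds medium, cell suspension (1:10 of the well volume) and sample in DMSO. Plates are incubated 20 h at 30 °C, then growth is read as absorbance at 650 nm.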

For the next test, the system named is Candida albicans. Put plainly: Antimicrobial activity against Candida albicans IFO1594 at 100 uM after 20 hrs. The class given is functional, organism-based. In outline:
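C. albicans is cultured in yeast nitrogen base with 2% glucose for 20 h at 30 °C, harvested, and suspended in saline at 1 × 10^5 cells/mL. The suspension is combined in wells with the same medium and sample in DMSO. After 20 h at 30 °C, absorbance at 650 nm gives growth.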

Test [2] relates to Staphylococcus aureus. Nature of the test: Antimicrobial activity against Staphylococcus aureus IFO12732 at 100 uM after 20 hrs. In kind it is functional, organism-based. In outline: as §1
For test [3], the system named is Micrococcus luteus. Put plainly: Antimicrobial activity against Micrococcus luteus ATCC 9343 at 100 uM after 20 hrs. The class given is functional, organism-based. In outline:
as §1

Test [4] relates to Staphylococcus aureus. Nature of the test: Antimicrobial activity against Staphylococcus aureus IFO12732 after 20 hrs. The class given is functional. The note with it: IFO12732, 20 h. In outline:
as §1

Test [5] has as its system Micrococcus luteus. Nature of the test: Antimicrobial activity against Micrococcus luteus ATCC 9343 after 20 hrs. In kind it is functional. To be noted: ATCC 9343, 20 h. In outline:
as §1

In test [6] the test system is Bacillus subtilis. Put plainly: Antimicrobial activity against Bacillus subtilis PCI219 after 20 hrs. The class given is functional. To be noted: PCI219, 20 h. In outline:
as §1

≈ marks a conversion by molar mass, not a printed value. Calls of active or inactive are those of the source.

In the case of `C[C@@H]1CCC(=O)C2=C3O[C@@]4(C)[C@H](C)C[C@@]3(OC2=O)[C@H](/C=C/[C@H]1O)[C@H]4O`, the result in the test with Escherichia coli, in the test with Bacillus subtilis [1], in the test with Candida albicans, in the test on Staphylococcus aureus [2] and in the test on Micrococcus luteus [3] was inactive.
One may read the MIC as the smallest concentration in the dilution series that meets the test's criterion for growth inhibition. A high value points to a need for much substance. For the compound `C[C@@H]1CCC(=O)C2=C3O[C@@]4(C)[C@H](C)C[C@@]3(OC2=O)[C@H](/C=C/C1=O)[C@H]4O`, the result in the test on Escherichia coli and with Candida albicans was inactive. Besides, the MIC with Staphylococcus aureus [4], in the test with Micrococcus luteus [5] and in the test on Bacillus subtilis [6] was 29 µg/mL (≈ 83.7 µM) throughout.
